In ChEMBL document CHEMBL1250433, “Synthesis of 5-arylidene-2-amino-4-azolones and evaluation of their anticancer activity” (2010):

Experiments:
Type in all cases: functional
[1] = system: CCRF-CEM; assay: Cytotoxicity against human CCRF-CEM cells; details: for TGI: read-out: pTGI (converted)
Outline: (§1)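 Tested in the US National Cancer Institute 60 human tumour cell line screen. Dose-response parameters were calculated per cell line: GI50 (molar concentration giving 50% net growth inhibition), TGI (molar concentration giving total growth inhibition) and LC50 (molar concentration giving 50% net cell kill).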

[2] = system: UO-31; assay: Cytotoxicity against human UO31 cells; details: for TGI: read-out: pTGI (converted); outline: as §1
[3] = system: HL-60(TB); assay: Cytotoxicity against human HL-60(TB) cells; details: for TGI: read-out: pTGI (converted)
Outline: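 Tested in the National Cancer Institute 60 human tumour cell line in vitro screen, which includes leukaemia lines. From the dose–response data, GI50 is the molar concentration giving 50% inhibition of net cell growth, TGI is total growth inhibition, and LC50 is 50% net cell kill. Values are expressed as Log GI50.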

[4] = system: MOLT-4; assay: Cytotoxicity against human MOLT4 cells; outline: as §1
[5] = system: CAKI-1; assay: Cytotoxicity against human Caki1 cells; details: for TGI: read-out: pTGI (converted); outline: as §1
[6] = system: MDA-MB-435; assay: Cytotoxicity against human MDA-MB-435 cells; details: for TGI: read-out: pTGI (converted); outline: as §1
[7] = system: MCF7; assay: Cytotoxicity against human MCF7 cells; details: for TGI: read-out: pTGI (converted); outline: as §1
[8] = system: NCI-H460; assay: Cytotoxicity against human NCI-H460 cells; details: for TGI: read-out: pTGI (converted); outline: as §1
[9] = system: HCT-15; assay: Cytotoxicity against human HCT15 cells; outline: as §1
[10] = system: U-251; assay: Cytotoxicity against human U251 cells; outline: as §1
[11] = system: OVCAR-3; assay: Cytotoxicity against human OVCAR-3 cells; details: for TGI: read-out: pTGI (converted); outline: as §1
[12] = system: K562; assay: Cytotoxicity against human K562 cells; outline: as §1
[13] = system: NCI-H23; assay: Cytotoxicity against human NCI-H23 cells; details: for TGI: read-out: pTGI (converted); outline: as §1
[14] = system: SR; assay: Cytotoxicity against human SR cells; details: for TGI: read-out: pTGI (converted); outline: as §1
[15] = system: RPMI-8226; assay: Cytotoxicity against human RPMI8226 cells; outline: as §1
[16] = system: RXF 393; assay: Cytotoxicity against human RXF393 cells; outline: as §1
[17] = system: SNB-75; assay: Cytotoxicity against human SNB75 cells; outline: as §1
[18] = Cytotoxicity against human 786-O cells; outline: as §1
[19] = system: SW-620; assay: Cytotoxicity against human SW620 cells; details: for TGI: read-out: pTGI (converted); outline: as §1
[20] = system: M14; assay: Cytotoxicity against human M14 cells; outline: as §1
[21] = system: SF-295; assay: Cytotoxicity against human SF295 cells; outline: as §1
[22] = system: COLO 205; assay: Cytotoxicity against human COLO205 cells; outline: as §1
[23] = system: KM12; assay: Cytotoxicity against human KM12 cells; outline: as §1
[24] = system: OVCAR-4; assay: Cytotoxicity against human OVCAR4 cells; outline: as §1
[25] = system: HOP-62; assay: Cytotoxicity against human HOP62 cells; outline: as §1
[26] = system: T47D; assay: Cytotoxicity against human T47D cells; outline: as §1
[27] = system: HCC 2998; assay: Cytotoxicity against human HCC2998 cells; outline: as §1
[28] = system: NCI/ADR-RES; assay: Cytotoxicity against human NCI/ADR-RES cells; outline: as §1
[29] = system: HCT-116; assay: Cytotoxicity against human HCT116 cells; outline: as §1
[30] = system: SF-268; assay: Cytotoxicity against human SF268 cells; outline: as §1
[31] = system: SK-MEL-5; assay: Cytotoxicity against human SK-MEL-5 cells; outline: as §1
[32] = system: PC-3; assay: Cytotoxicity against human PC3 cells; details: for TGI: read-out: pTGI (converted); outline: as §1

COc1cc(/C=C2\SC(Nc3ccc(O)cc3)=NC2=O)ccc1OCc1ccc(F)cc1
GI50 [1]: 200 nM
TGI [1]: 1.15 µM
GI50 [2]: 891 nM
TGI [2]: 28.8 µM
GI50 [3]: 603 nM
TGI [3]: 10.2 µM

O=C1N=C(Nc2ccc(O)cc2)S/C1=C\c1ccc(Cl)cc1
GI50 [4]: 603 nM
TGI ([4]; read-out: pTGI (converted)): 17 µM
GI50 [5]: 501 nM
TGI [5]: 6.46 µM
GI50 [6]: 398 nM
TGI [6]: 1660 nM
GI50 [1]: 851 nM
TGI [1]: 10.2 µM
GI50 [7]: 50.1 nM
TGI [7]: 219 nM
GI50 [8]: 977 nM
TGI [8]: 87.1 µM
GI50 [9]: 427 nM
TGI ([9]; read-out: pTGI): > 100 µM
GI50 [10]: 490 nM
GI50 [11]: 162 nM
TGI [11]: 490 nM
GI50 [12]: 257 nM
GI50 [13]: 562 nM
TGI [13]: 3240 nM
GI50 [14]: 145 nM
TGI [14]: 525 nM
GI50 [15]: 407 nM
TGI ([15]; read-out: pTGI): > 100 µM
GI50 [3]: 437 nM
TGI [3]: 10.2 µM
GI50 [16]: 117 nM
TGI ([16]; read-out: pTGI (converted)): 3.98 µM

O=C1N=C(Nc2ccc(O)cc2)S/C1=C\c1ccc(F)cc1
GI50 [17]: 407 nM
TGI ([17]; read-out: pTGI): > 100 µM
GI50 ([18]; 786-0): 309 nM
TGI ([18]; 786-0, read-out: pTGI (converted)): 10 µM
GI50 [19]: 525 nM
TGI [19]: > 100000 nM
GI50 [20]: 617 nM
TGI ([20]; read-out: pTGI (converted)): 11.5 µM
GI50 [5]: 479 nM
TGI [5]: 2.45 µM
GI50 [6]: 31.6 nM
TGI [6]: 145 nM
GI50 [7]: 35.5 nM
TGI [7]: 115 nM
GI50 [21]: 380 nM
TGI ([21]; read-out: pTGI (converted)): 1910 nM
GI50 [22]: 631 nM
TGI ([22]; read-out: pTGI): > 100 µM
GI50 [23]: 132 nM
TGI ([23]; read-out: pTGI (converted)): 741 nM
GI50 [2]: 955 nM
TGI [2]: > 100 µM
GI50 [8]: 263 nM
TGI [8]: 0.955 µM
GI50 [24]: 832 nM
TGI ([24]; read-out: pTGI): > 100 µM
GI50 [25]: 427 nM
TGI ([25]; read-out: pTGI (converted)): 13.2 µM
GI50 [11]: 324 nM
TGI [11]: 562 nM
GI50 [26]: 661 nM
TGI ([26]; read-out: pTGI): > 100 µM
GI50 [13]: 372 nM
TGI [13]: 2090 nM
GI50 [14]: 537 nM
TGI [14]: > 100000 nM
GI50 [27]: 562 nM
TGI ([27]; read-out: pTGI (converted)): 2140 nM
GI50 [28]: 631 nM
TGI ([28]; read-out: pTGI (converted)): 3.16 µM
GI50 [29]: 219 nM
TGI ([29]; read-out: pTGI (converted)): 4.37 µM
GI50 [30]: 490 nM
TGI ([30]; read-out: pTGI (converted)): 4.37 µM

O=C1N=C(Nc2cccc(O)c2)S/C1=C\C(Cl)=C/c1ccc([N+](=O)[O-])cc1
GI50 [19]: 832 nM
TGI [19]: 2630 nM
GI50 [11]: 372 nM
TGI [11]: 955 nM

O=C1N=C(Nc2cccc(O)c2)S/C1=C\c1ccc(Cl)cc1
GI50 [11]: 490 nM
TGI [11]: 2750 nM

CN(C1=NC(=O)/C(=C/c2cccc(Cl)c2Cl)S1)c1ccc(O)cc1
GI50 [14]: 437 nM
TGI [14]: 2630 nM

CN(C1=NC(=O)/C(=C/C(Cl)=C\c2ccc([N+](=O)[O-])cc2)S1)c1ccc(O)cc1
GI50 [31]: < 10 nM
TGI ([31]; read-out: pTGI): < 10 nM

O=C1N=C(Nc2ccc(Cl)cc2)N/C1=C\c1ccc(Cl)cc1
GI50 [32]: 380 nM
TGI [32]: 4.37 µM

O=C1N=C(Nc2ccccc2Cl)N/C1=C\c1ccc(Cl)cc1Cl
GI50 [3]: 123 nM
TGI [3]: 1.82 µM

O=C1N=C(Nc2cccc(Cl)c2)N/C1=C\c1cccc(F)c1
GI50 [4]: 1050 nM

COc1ccc(CNC2=NC(=O)/C(=C/c3ccccc3Cl)N2)cc1
GI50 [32]: 91.2 nM
TGI [32]: 27.5 µM

O=C1N=C(NCc2ccc(Cl)cc2)N/C1=C\c1c(Cl)cccc1Cl
GI50 [1]: 1070 nM
TGI [1]: 29.5 µM

COc1ccc(/C=C2\SC(Nc3ccc(O)cc3)=NC2=O)cc1OC
GI50 [6]: 407 nM
TGI [6]: 2040 nM
GI50 [12]: 398 nM
TGI ([12]; read-out: pTGI (converted)): 6.76 µM
